Consider eleven molecules from publication PMC10449033 (European journal of inorganic chemistry, 2023).

The target in data set [1] is T1, mitochondrial calcium uniporter (MCU) (Homo sapiens, UniProt Q8NE86).
T1 sequence (Q8NE86 51-351): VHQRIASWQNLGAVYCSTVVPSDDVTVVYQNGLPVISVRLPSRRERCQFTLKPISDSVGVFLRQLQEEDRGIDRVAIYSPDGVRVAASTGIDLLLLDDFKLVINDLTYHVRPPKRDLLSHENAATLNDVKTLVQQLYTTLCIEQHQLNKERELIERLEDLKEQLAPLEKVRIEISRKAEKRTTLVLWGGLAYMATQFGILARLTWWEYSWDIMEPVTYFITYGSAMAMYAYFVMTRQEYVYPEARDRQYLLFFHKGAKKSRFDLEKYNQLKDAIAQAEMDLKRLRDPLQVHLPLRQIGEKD
T1 sequence (Q9H4I9 48-107 partner limits assumed): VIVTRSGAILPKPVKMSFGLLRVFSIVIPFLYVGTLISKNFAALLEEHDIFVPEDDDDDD
Kind of data set: mCa2+ uptake inhibition in digitonin-permeabilized HEK293T cells. The format is cell-based. The gist of the method: (§1)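 Trypsinised cells permeabilised on ice for 15 min in KCl buffer (HEPES, pH 7.2) with 80 μM digitonin and 1 μM thapsigargin. Resuspended with 1 μM Calcium Green-5N and 2 mM succinate (HeLa 5 × 10^6, HEK293T 1 × 10^7 cells mL−1). Complex equilibrated ~200 s at room temperature, then CaCl2 added (HeLa 10, HEK293T 20 μM). Read ex 488/em 528 every 5 s. Rate from exponential time constant vs untreated; Hill IC50; three biological replicates ± SD.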

Data set [2] deals with T1, mitochondrial calcium uniporter (MCU). Kind of data set: mCa2+ uptake inhibition in digitonin-permeabilized HeLa cells. The format is cell-based. The note with it: for mCa2+ uptake inhibition compared to untreated cells: 25 μM complex, digitonin-permeabilized HeLa cells. The method in brief:
as §1

A short description of data set [3]: Cytotoxicity, MTT assay, HeLa cells. The note with it: human. It counts as cell-based. The method in brief:
(§2)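 Cells seeded at ~4000 per well and left overnight, then exposed to a range of complex concentrations in medium for 72 h. MTT was added at 1 mg mL−1 in FBS-free DMEM for 3 h, and formazan was dissolved in 8:1 DMSO/glycine buffer (pH 10) for absorbance. Viability was normalised to untreated cells (100%), with Hill fit for IC50. Three independent trials ± SD.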
(In general: Tetrazolium assays rely on reduction of a dye to a coloured formazan, in cell work by metabolically active cells.)

A short description of data set [4]: Cytotoxicity, MTT assay, HEK293T cells. The note with it: human. It counts as cell-based. The gist of the method:
as §2

In data set [5] the test system is HEK293T cells. Nature of the data set: Mitochondrial membrane potential via JC-1 assay, HEK293T cells. The note with it: 50 μM, 24 h. The format is cell-based. The method in brief: (§3)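 About 1 × 10^5 cells on glass-bottomed dishes, left overnight, then exposed to complex (50 μM) for 24 h at 37 °C. Loaded with 10 μM JC-1 for 30 min in the dark at 37 °C, washed, and imaged in PBS with green (monomer) and red (J-aggregate) filter sets. The positive control was 50 μM CCCP in PBS. Red/green CTCF came from ≥8 cells, normalised to untreated (=1). Three trials ± SD.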

The test system of data set [6] is HeLa cells. Kind of data set: Mitochondrial membrane potential via JC-1 assay, HeLa cells. The format is cell-based. The note with it: 50 μM, 24 h. The method in brief: as §3
The target of data set [7] is T1, mitochondrial calcium uniporter (MCU). Nature of the data set: Mitochondrial Ca2+ uptake in intact HeLa cells using Rhod 2-AM. The format is cell-based. The note with it: 50 μM, 2 h, 37 °C, histamine 100 μM. The gist of the method:
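About 1 × 10^5 HeLa cells left overnight, then exposed to complex (50 μM) in DMEM/10% FBS for 2 h at 37 °C. Loaded with 2 μM Rhod 2-AM in extracellular medium (1 mM CaCl2, 10 mM glucose, BSA, Pluronic F127) for 30 min in the dark at room temperature. Then 30 min dye-free, 15 min at 37 °C. Confocal imaging, ex 561/em 568–712 nm: ~30 s baseline, then histamine (100 μM), frames every 3 s. Per-cell CTCF expressed as F/F0.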

For data set [8] the target is unchanged. The note with it: ref [35],[37],[39],[36]; cited from earlier work.
Data set [9] shares this target. The note with it: read-out: mCa2+ uptake inhibition IC50 HeLa, permeabilized HeLa cells, cited from earlier work.
Data set [10] has the same target. The note with it: read-out: mCa2+ uptake inhibition IC50 HEK293T; permeabilized HEK293T cells; ref [36]; cited from earlier work.

Read-outs that look alike come from different tables or passages of the source.

For the molecule `O=[N+]([O-])C12CNCCNCC([N+](=O)[O-])(CNCCNC1)CNCCNC2.[Co+3]` [Compound 1, [Co(diNOsar)]^3+], the half-inhibitory concentration (IC50) – broadly, the concentration that inhibits the measured activity by half – in data set [1] was found to be 7.98 ± 0.37 µM; in data set [2], 6.05 ± 0.48 µM.

Consider `NC12CNCCNCC(N)(CNCCNC1)CNCCNC2.[Co+3]` [Compound 2, [Co(diAMsar)]^3+], for which the IC50 in [1] and in data set [2] was > 25 µM each time. Further, the viability at 72 h, 1000 µM in data set [3] and in data set [4] was 40% each time.

`CC(CNCCN)(CNCCN)CNCCN.[Co+3]` [Compound 3, [Co(sen)]^3+]: the IC50 was 0.18 ± 0.02 µM in data set [1] and 0.16 ± 0.02 µM in data set [2]. For the same molecule, the “mCa2+ uptake inhibition compared to untreated cells” value in data set [2] is “completely abolish mCa^2+ uptake”. For the same molecule, the “depolarization of the mitochondrial membrane potential (JC-1)” value in data set [5] and in [6] was “did not lead to depolarization” in each case. Moreover, the “inhibition of histamine-induced mCa2+ uptake in intact cells” value (from here on “inhibition … in intact cells”) in data set [7] is reported as “statistically significant decrease in mCa^2+ uptake”.

Take `CC12CNCCNCC([N+](=O)[O-])(CNCCNC1)CNCCNC2.[Co+3]` [Compound 4, [Co(MeNOsar)]^3+]: the IC50 in data set [1] was determined as 2.73 ± 0.2 µM. In addition, in [2], the half-inhibitory concentration (IC50) came to 2.91 ± 0.26 µM and the “mCa2+ uptake inhibition compared to untreated cells” value is “comparable to that of 1”.

`CCOC(=O)C12CNCCNCC(C)(CNCCNC1)CNCCNC2=O.[Co+3]` [Compound 5, [Co(CO2Et,Mesar)]^2+]: the IC50 in [1] and in [2] was > 25 µM in each case.

Turning to `CC12CNCCNCC(C(=O)O)(CNCCNC1)C(=O)NCCNC2.[Co+3]` [Compound 6, [Co(CO2H,Mesar)]^2+], the half-maximal inhibitory concentration (IC50) in data set [1] and in [2] was > 25 µM throughout.

For the molecule `N.N.N.N.N.N.N.N.[Cl][Ru+3].[N-]=[Ru][Cl]` [Ru265], the “inhibition of MCU-mediated mCa2+ uptake in intact HeLa cells” value in [8] is listed as “able to inhibit”. Further, in data set [7], the “inhibition … in intact cells” value is listed as “significantly diminish mCa^2+ uptake”.

On to `N.N.N.N.N.N.N.N.[Cl][Ru+3].[NH]=[Ru][Cl]` [Ru265], for which the IC50 was 3.9 ± 1 nM in data set [9] (ref [36]) and 8.6 ± 2.2 nM in [10].

Turning to `NCCN.NCCN.NCCN.[Co+3]` [[Co(en)3]^3+], the IC50 is 115 ± 13 nM in data set [9] (ref [36]) and 76 ± 10 nM in data set [10]. In addition, the “inhibition … in intact cells” value in [7] was “cannot”.

For Os245, the “inhibition of MCU-mediated mCa2+ uptake in intact HeLa cells” value in data set [8] is given as “able to inhibit”. The IC50 in data set [9] (ref [39]) is 103 ± 30 nM.

As to Os245′, in data set [9] (ref [39]), the IC50 is 2.3 ± 0.8 nM.
